Sampled rows, rich in hits. Any-hit rate of the full collection: about 2.1%.
Hck Nef HTS = inhibitors of Nef-activated human Hck kinase, primary screen, biochemical, Z-Lyte FRET, 384-well, Hck-YEEI | Recombinant Hck-YEEI plus Nef, Z-Lyte FRET kinase assay | Tyrosine-protein kinase HCK (Homo sapiens), P08631 | actives 0.68% (n = 220,000) | inhibition, % at 20 µM;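 active = Hck-Nef kinase inhibition above about 50%, limit read from the data; inactive = inhibition below that limit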
TbHK1 inh = Trypanosoma brucei hexokinase 1 inhibitors, primary screen, biochemical, G6PDH-coupled NADH absorbance, MLSCN library. hexokinase 1 [Trypanosoma brucei]. recombinant TbHK1, G6PDH-coupled NADH A340. inhibition, % at 10 µM. actives 0.11% (n = 220,000);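 active = inhibition of 50% or more in the single-dose primary screen; inactive = inhibition below 50%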
Runt-CBFb FRET = inhibitors of RUNX1 Runt–CBFb binding, primary screen, biochemical, FRET, Cerulean-Runt, Venus-CBFb, uHTS. Cerulean-Runt/Venus-CBFb FRET ratio 530/480, 1 h. inhibition, % at 20 µM. actives 0.46% (n = 220,000);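 active = inhibition over about 50% at 20 µM in the single-dose screen, limit read from the data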
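System: Cerulean-labeled Runt domain protein | Quantity: 100 nM of each labeled protein | Schedule: 1 h compound exposure, room temperature | Detection: Fluorescence energy transfer, 422 nm excitation, 530/480 nm emission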
RanGTP-Imp inh = inhibitors of RanGTP-importin-beta interaction, primary screen, biochemical, FRET, CFP-Ran, YFP-importin-beta, homogeneous | Ran GTPase (GTP-bound) - importin-beta complex | cell-free CFP-Ran/YFP-importin-beta FRET ratio | inhibition, % (concentration not given with the values) | actives 1.1% (n = 300,000) | AID 2216, 2009;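 active = more than half of the replicate wells show a fall in the fluorescence ratio signal beyond about 16%, limit read from the data, passing the limit was not always enough; inconclusive = exactly half of the replicate wells pass the set limit; inactive = fewer than half of replicates pass the limit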
Runt-SMMHC FRET = inhibitors of RUNX1 Runt–CBFb-SMMHC binding, primary screen, biochemical, FRET, Cerulean-Runt, Venus-CBFb-SMMHC, uHTS; Runt-related transcription factor 1 (Homo sapiens) + Core-binding factor subunit beta …; Cerulean-Runt/Venus-CBFb-SMMHC FRET ratio 530/480, 1 h; inhibition, % at 20 µM; actives 0.74% (n = 220,000);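 active = mean inhibition across duplicate retests at 20 µM reaching about 50%, limit read from the data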;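 also: inhibitors lower the FRET ratio by blocking Runt binding to CBFb-SMMHC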
p97 ATPase inh = inhibitors of human p97 ATPase, primary screen, biochemical; inhibition, % at 8 µM; actives 0.42% (n = 220,000); recombinant p97 ATPase, Kinase-Glo ATP luminescence, 3 h; AID 1481, 2009; Transitional endoplasmic reticulum ATPase (Homo sapiens), P55072; in the data active = inhibition above about 15%
Target sequence (P55072 whole entry, looked up): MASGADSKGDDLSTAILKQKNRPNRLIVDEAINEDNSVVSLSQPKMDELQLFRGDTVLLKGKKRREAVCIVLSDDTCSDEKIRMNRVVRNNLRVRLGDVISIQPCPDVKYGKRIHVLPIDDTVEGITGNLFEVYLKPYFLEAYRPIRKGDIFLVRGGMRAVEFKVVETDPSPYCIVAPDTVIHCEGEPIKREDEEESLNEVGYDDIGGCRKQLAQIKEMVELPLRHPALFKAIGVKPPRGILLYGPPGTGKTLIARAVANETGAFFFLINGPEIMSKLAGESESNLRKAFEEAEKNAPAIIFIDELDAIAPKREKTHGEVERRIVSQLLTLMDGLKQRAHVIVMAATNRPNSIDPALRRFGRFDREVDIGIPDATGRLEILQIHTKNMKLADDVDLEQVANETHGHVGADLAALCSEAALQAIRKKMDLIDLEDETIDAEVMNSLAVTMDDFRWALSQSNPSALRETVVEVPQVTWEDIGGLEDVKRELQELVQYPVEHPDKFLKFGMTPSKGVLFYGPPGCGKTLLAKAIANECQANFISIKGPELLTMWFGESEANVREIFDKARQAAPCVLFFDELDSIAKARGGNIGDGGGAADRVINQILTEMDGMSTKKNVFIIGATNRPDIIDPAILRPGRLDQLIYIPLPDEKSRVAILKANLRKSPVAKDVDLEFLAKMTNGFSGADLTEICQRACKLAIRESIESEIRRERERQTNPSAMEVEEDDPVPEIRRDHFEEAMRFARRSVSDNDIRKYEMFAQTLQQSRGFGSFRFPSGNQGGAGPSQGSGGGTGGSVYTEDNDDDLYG
Hits are given with their value; n = inactive; u = inconclusive; x = no result shown.

SMILES	Hck Nef HTS	TbHK1 inh	Runt-CBFb FRET	RanGTP-Imp inh	Runt-SMMHC FRET	p97 ATPase inh
Cc1nc2ccc(NC(=O)N3CCCCC3)cc2nc1C	n	n	n	n	n	n
CC(=O)Nc1ccc(S(=O)(=O)NCc2ccc3c(c2)cc(C)n3C)cc1	n	n	n	n	n	17
Cc1cc(C)n(C(=O)/C=C/c2cccs2)n1	n	n	n	n	n	n
CC(=O)c1cc(CC(=O)N2CCc3c([nH]c4ccccc34)C2c2ccccn2)cs1 (configuration not stated)	n	n	x	n	x	n
COC(=O)c1ccc(C2/C(=C(/O)c3ccc4c(c3)CC(C)O4)C(=O)C(=O)N2Cc2ccncc2)cc1 (configuration not stated)	x	x	x	n	x	x
COCCn1c(C)cc(C(=O)COc2ccc(C)nc2[N+](=O)[O-])c1C	n	n	n	n	n	15
CCOc1ccc(OCC(=O)OCC(=O)NNC(=O)c2ccc([N+](=O)[O-])cc2)cc1	x	x	x	n	x	x
COc1cc(C2NC(=O)NC(C)=C2C(=O)OCc2ccc(C)cc2)cc(OC)c1O (configuration not stated)	n	n	n	66	n	n
COC(=O)c1c(N)n(CCCN2CCOCC2)c2nc3ccccc3nc12	n	n	66	21	130	n
Cc1[nH]c2c(C)cccc2c1CCNC(=O)c1ccc2c(c1[N+](=O)[O-])C(=O)c1ccccc1C2=O	n	n	n	n	n	15
Cc1cc(=O)oc2c3c4c(cc12)OCCN4CCC3	72	n	n	143	x	n
Cc1ccc(N2C(=O)NC(NS(=O)(=O)c3ccccc3)(C(F)(F)F)C2=O)cc1C (configuration not stated)	x	x	x	n	x	x
COc1cc(/C=N/NC(=O)c2ccccc2O)ccc1OC(=O)CC1SC(=O)NC1=O (configuration not stated)	n	n	n	n	n	n
CCCn1nc(NC(=O)COC)c2cc3cccc(C)c3nc21	x	x	x	38.3	x	x
CCN(CC)c1ccc(/C=N/NC(=O)c2cccc(S(=O)(=O)Nc3ccccc3OC)c2)c(O)c1	n	n	n	n	81	n
Cc1n[nH]c(C)c1Sc1ccccc1N=Cc1cc(Cl)cc([N+](=O)[O-])c1O	n	n	n	n	n	n
Cc1cc(-n2cnnn2)cc(C)c1S(=O)(=O)N(C)c1ccccc1	x	x	x	n	x	x
O=c1cc2oc3cc(O)c(O)cc3c(-c3ccccc3[N+](=O)[O-])c-2cc1O	x	x	x	18	x	x
COc1ccc(CCNC(=O)c2cc3c(=O)n4cccc(C)c4nc3s2)cc1OC	x	x	x	n	x	x
O=C(Nc1cccc(-c2ccc(N3CCCCC3)nn2)c1)c1ccco1	x	x	x	n	x	x
N#CC1=C(N)Oc2cc(N)ccc2C1c1ccccc1F (configuration not stated)	x	x	x	121	x	x
O=c1cc(O)c2ccc(O)cc2o1	n	n	n	n	n	n
CCCCn1nc(NC(=O)c2cccs2)c2cc3cc(OC)ccc3nc21	n	n	67	129	78	n
N#Cc1cccc(NC(=O)CCNS(=O)(=O)c2ccc3[nH]c(=O)oc3c2)c1	x	x	x	n	x	x
N#CC(C(=O)NCc1ccccc1)c1nc2ccccc2nc1N1CCCC1 (configuration not stated)	n	n	n	35.5	66.2	n
SMILES	Hck Nef HTS	TbHK1 inh	Runt-CBFb FRET	RanGTP-Imp inh	Runt-SMMHC FRET	p97 ATPase inh
N#CC(C(=O)OC1CCCCC1)c1nc2ccccc2nc1N1CCCCC1 (configuration not stated)	n	n	n	16.7	n	n
O=C(Nc1ccc2nc(-c3ccccn3)c(-c3ccccn3)nc2c1)N1CCOCC1	n	n	n	20	n	n
CC(=O)Nc1ccc(N=Cc2c(O)c3ccccc3oc2=O)cc1	x	x	x	n	x	x
Cc1ccc(S(=O)(=O)NCc2cccnc2)cc1	x	x	x	n	x	x
COC(=O)c1c(NC(=S)NN2CCN(C)CC2)sc2c1CCC(C)C2 (configuration not stated)	n	n	n	n	n	n
COc1ccc(CC(=O)Nc2sc3c(c2C(N)=O)CCCC3)cc1	x	x	x	n	x	x
COc1ccc(CCNC2CC(=O)N(CCc3ccccc3)C2=O)cc1OC (configuration not stated)	n	n	n	u	n	n
Cc1ccc(-n2c(N)c(S(=O)(=O)c3ccccc3)c3nc4ccccc4nc32)cc1	n	n	x	n	n	n
Cc1ccc(S(=O)(=O)c2c(N)n(NC(=O)C3CC3)c3nc4ccccc4nc23)cc1	73.1	n	n	n	75.5	n
O=c1oc2ccc3ccccc3c2cc1-c1nc2ccccc2o1	n	n	x	126	x	n
COc1cccc2sc3ccc(C#CC4(O)CCCCC4)cc3c(=O)c12	x	x	x	49	x	x
N#CC1(C#N)C(c2ccccc2)OC23CCCCCC2C1(C#N)C(=N)O3 (configuration not stated)	n	n	n	u	80	n
O=C(Cn1nnc2ccccc21)Nc1ccc(Cl)cn1	n	n	n	n	n	n
O=C(CC(C(=O)O)c1c[nH]c2ccccc12)c1ccccc1 (configuration not stated)	n	n	n	42	n	n
O=C(COc1ccc2c3c(c(=O)oc2c1)CCCC3)N1C[C@H]2C[C@@H](C1)c1cccc(=O)n1C2	x	x	x	n	x	x
CCNC(=S)/N=C(/Nc1ccccc1)Nc1nc(C)cc(C)n1	n	n	n	u	n	n
Nc1c(C(=O)NCc2ccc(F)cc2)c2nc3ccccc3nc2n1CCCN1CCOCC1	n	n	n	87	81	n
CCOc1ccc(CNc2ccc3c(c2)ncn3C(C)(C)C)cc1	x	x	x	19	x	x
NS(=O)(=O)c1ccc(NC(=O)COC(=O)c2cnc(Cl)c(Cl)c2)cc1	n	n	n	n	n	n
Cc1c(C)c2cc(Cl)c(O)c(CN3CCN(C)CC3)c2oc1=O	66	n	96	n	127	n
Cc1ccc(S(=O)(=O)c2cc3c(=O)n4ccccc4nc3n(Cc3ccco3)c2=N)cc1C	n	n	n	75.8	n	n
Cc1cc(C(=O)Nc2ccc3nc(C)sc3c2)c2ccccc2n1	n	n	n	n	n	n
COc1cc(SC)ccc1C(=O)Nc1cccc(C2OCCCO2)c1	x	x	x	n	x	x
COc1ccc(Cn2c(-c3ccc(OC)cc3)nc3c(c(=O)c4ccccc4n3C)c2=O)cc1	n	n	n	n	n	n
COc1ccc2nc(C(F)(F)Cl)c(C#N)c(N)c2c1	n	n	n	n	n	n
O=C(CN1CCOCC1)N/N=C/c1ccc(-c2cccc(Cl)c2Cl)o1	n	n	n	n	n	n

High-throughput results from PubChem BioAssay.
